Active and inactive are the calls of the source. No cut-off for these calls is given here.
Legend:
[1] = Cytotoxicity against mouse BV2 cells assessed as cell viability at 1 uM incubated for 6 hrs by CCK-8 assay relative to control; assay type: cell-based, BV-2; conditions: read-out: Activity
Method in brief: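 BV-2 cells exposed to compound for 6 h, then viability measured; percent survival reported.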

BV-2 [2] = assay: Antiinflammatory activity in mouse BV2 cells assessed as reduction in LPS-induced iNOS level at 1 to 10 uM incubated for 6 hrs followed by LPS stimulation for 12 hrs by Western blot analysis; assay type: functional, cell-based
Method in brief: (§1)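 BV-2 cells pretreated with compound 6 h, then stimulated with 1 μg/mL LPS for 12 h; protein and mRNA levels quantified relative to LPS-stimulated control; mean ± SD (n = 3); paired t test.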

[3] = target: T1, Nuclear factor erythroid 2-related factor 2 (Mus musculus) (UniProt Q60795); assay: Activation of Nrf2 in mouse BV-2 cells assessed as increase in nuclear Nrf2 level at 10 uM by Western blot analysis relative to control; assay type: cell-based
T1 sequence (whole entry): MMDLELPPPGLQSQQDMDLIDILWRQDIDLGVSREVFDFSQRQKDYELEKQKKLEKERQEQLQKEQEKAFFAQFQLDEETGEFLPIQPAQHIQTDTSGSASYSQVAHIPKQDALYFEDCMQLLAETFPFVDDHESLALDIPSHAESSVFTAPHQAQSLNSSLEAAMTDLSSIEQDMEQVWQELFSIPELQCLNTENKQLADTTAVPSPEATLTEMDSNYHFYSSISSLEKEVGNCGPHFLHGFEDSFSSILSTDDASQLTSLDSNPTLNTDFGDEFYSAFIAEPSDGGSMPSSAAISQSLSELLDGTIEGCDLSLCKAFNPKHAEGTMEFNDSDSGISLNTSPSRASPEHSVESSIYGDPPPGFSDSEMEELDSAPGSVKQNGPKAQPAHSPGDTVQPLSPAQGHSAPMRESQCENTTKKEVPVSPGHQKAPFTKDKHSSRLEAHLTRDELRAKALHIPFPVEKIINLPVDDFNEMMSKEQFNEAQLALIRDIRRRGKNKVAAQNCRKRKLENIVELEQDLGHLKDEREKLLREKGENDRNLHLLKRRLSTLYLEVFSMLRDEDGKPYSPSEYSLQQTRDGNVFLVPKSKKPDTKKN
Method in brief: (§2)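 BV-2 microglia treated 0.3–10 μM; Nrf2 measured by Western blot in nuclear extracts and whole-cell lysates; at least duplicate cultures, averaged, expressed as fold of untreated control ± SEM; paired t test.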

SH-SY5Y = assay: Antioxidant activity in human SH-SY5Y cells assessed as increase in NQO1 level at 0.3 to 3 uM incubated for 6 to 24 hrs by Western blot analysis relative to control; assay type: functional
Method in brief: (§3)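 SH-SY5Y neuroblastoma cells treated for 6 or 24 h, then harvested; NQO1, GCLM, GCLC protein by Western blot with β-actin loading control; at least duplicate cultures, averaged, fold of untreated control ± SEM; paired t test.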

BV-2 [4] = assay: Antiinflammatory activity in mouse BV2 cells assessed as reduction in LPS-induced IL-6 production incubated for 24 hrs by ELISA; assay type: functional, cell-based
Method in brief: (§4)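 BV-2 cells given compound together with 1 μg/mL LPS for 24 h; mediator levels expressed relative to LPS-stimulated control ± SEM; at least duplicate cultures; paired t test.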

Mus musculus [5] = assay: Protection against MPTP-induced DAergic neurotoxicity in C57B/6 mouse model of Parkinson's disease assessed as restoration of TH-positive neurons cell density in SN at 20 mg/kg, po observed after 7 days by microscopic analysis; assay type: functional, organism-based
Method in brief: (§5)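 MPTP mouse model with 20 mg/kg oral dosing; striatal and substantia nigra sections collected 7 days later and stained for tyrosine hydroxylase; striatal TH density and nigral TH-positive neuron counts; mean ± SEM; one-way ANOVA with Tukey's test.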

[6] = target: T1, Nuclear factor erythroid 2-related factor 2 (Mus musculus); assay: Activation of Nrf2 in mouse BV-2 cells assessed as increase in total Nrf2 level at 10 uM by Western blot analysis relative to control; assay type: cell-based; method in brief: as §2
Mus musculus [7] = assay: Protection against MPTP-induced DAergic neurotoxicity in C57B/6 mouse model of Parkinson's disease assessed as restoration of TH-positive neurons cell density in striatum at 20 mg/kg, po observed after 7 days by microscopic analysis; assay type: functional, organism-based; method in brief: as §5
BV-2 [8] = assay: Antiinflammatory activity in mouse BV2 cells assessed as reduction in LPS-induced NO production at 1 to 10 uM incubated for 24 hrs by ELISA; assay type: functional, cell-based; method in brief: as §4
[9] = target: T2, Nuclear factor erythroid 2-related factor 2 (Homo sapiens) (UniProt Q16236); assay: Activation of Nrf2 in human SH-SY5Y cells assessed as increase in GCLM level incubated for 6 to 24 hrs by Western blot analysis; assay type: cell-based; method in brief: as §3
T2 sequence (whole entry): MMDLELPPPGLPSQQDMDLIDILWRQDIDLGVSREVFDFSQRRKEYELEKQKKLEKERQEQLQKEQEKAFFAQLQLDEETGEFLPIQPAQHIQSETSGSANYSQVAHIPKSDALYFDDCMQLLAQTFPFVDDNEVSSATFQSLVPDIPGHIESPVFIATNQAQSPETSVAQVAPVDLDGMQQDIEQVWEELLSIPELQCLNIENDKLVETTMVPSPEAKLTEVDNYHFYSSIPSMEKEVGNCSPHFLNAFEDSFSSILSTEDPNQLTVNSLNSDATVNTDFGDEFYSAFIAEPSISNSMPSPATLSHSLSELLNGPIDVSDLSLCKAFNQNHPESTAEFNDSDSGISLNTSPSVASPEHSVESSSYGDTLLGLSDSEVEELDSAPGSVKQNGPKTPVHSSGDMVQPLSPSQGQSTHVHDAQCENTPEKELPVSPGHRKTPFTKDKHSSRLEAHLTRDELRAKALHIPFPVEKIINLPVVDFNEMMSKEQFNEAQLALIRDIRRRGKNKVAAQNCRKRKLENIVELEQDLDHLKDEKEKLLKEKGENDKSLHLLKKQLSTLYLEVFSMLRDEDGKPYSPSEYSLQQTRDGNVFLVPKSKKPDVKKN

[10] = target: T1, Nuclear factor erythroid 2-related factor 2 (Mus musculus); assay: Activation of Nrf2 in mouse BV-2 cells assessed as increase in total Nrf2 level at 0.3 uM by Western blot analysis relative to control; assay type: cell-based; method in brief: as §2
BV-2 [11] = assay: Antiinflammatory activity in mouse BV2 cells assessed as reduction in LPS-induced IL-1beta expression at 3 to 10 uM incubated for 6 hrs followed by LPS stimulation for 12 hrs by RT-qPCR analysis; assay type: functional, cell-based; method in brief: as §1
Mus musculus [12] = assay: Protection against MPTP-induced DAergic neurotoxicity in C57B/6 mouse model of Parkinson's disease assessed as […] at 20 mg/kg, po observed after 7 days by microscopic analysis; assay type: functional, organism-based; method in brief: as §5
Mus musculus [13] = assay: Anti-parkinson's activity in MPTP-induced C57Bl/6 mouse model of Parkinson's disease assessed as restoration of descent time at 20 mg/kg, po administered for 3 consecutive days prior and subsequent to MPTP administration (four injections of MPTP, 2 h intervals, 20 mg/kg, i.p. injection by vertical grid test; assay type: functional, organism-based
Method in brief: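 Mice dosed 20 mg/kg p.o. (or vehicle) for 3 consecutive days before and after MPTP (four i.p. injections, 20 mg/kg, 2 h apart); vertical grid test (turning, descent, total time) and coat-hanger scoring; n = 10–12 per group; mean ± SEM; one-way ANOVA with Tukey's test.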

[14] = target: T3, Nuclear factor erythroid 2-related factor 2 (Homo sapiens, UniProt Q16236); assay: Activation of ED-tagged Nrf2 in human U2OS cells co-expressing Keap1 assessed as induction of NRF2 translocation to nucleus after 6 hrs by beta-galactosidase based chemiluminescent assay; assay type: cell-based
T3 sequence (Q16236 whole entry): T2 sequence (whole entry)

[15] = target: T2, Nuclear factor erythroid 2-related factor 2 (Homo sapiens); assay: Activation of Nrf2 in human SH-SY5Y cells assessed as increase in GCLC level at 0.3 to 3 uM incubated for 6 to 24 hrs by Western blot analysis relative to control; assay type: cell-based; method in brief: as §3
BV-2 [16] = assay: Antiinflammatory activity in mouse BV2 cells assessed as reduction in LPS-induced COX2 level at 1 to 10 uM incubated for 6 hrs followed by LPS stimulation for 12 hrs by Western blot analysis; assay type: functional, cell-based; method in brief: as §1

For COc1ccccc1OS(=O)(=O)/C=C/c1ccccc1Cl, the viability at 6 h, 1 µM [1] was 98%, the Activity (BV-2 [2]) was “Active” and the fold change (FC) [3] was 17.6. For the same molecule, the “fold change (FC)” value (SH-SY5Y) was 4.7, the Activity (BV-2 [4]) was “Dose-dependent effect” and the Activity (Mus musculus [5]) was “Active”. For the same molecule, the fold change (FC) [6] was 6.7, the Activity (Mus musculus [7]) was “Active” and the Activity (BV-2 [8]) was “Active”. For the same molecule, the Activity [9] was “Dose-dependent effect”, the fold change (FC) [10] was 3.3 and the Activity (BV-2 [11]) was “Active”. The Activity (Mus musculus [12]) was “Active”, the Activity (Mus musculus [13]) was “Active” and the EC50 [14] was 0.076 µM. The fold change (FC) [15] was 1.5 and the Activity (BV-2 [16]) was “Active”.
